The values below come from ChEMBL document CHEMBL3046106, “Synthesis and herbicidal activity of diphenyl ether derivatives containing unsaturated carboxylates” (J Agric Food Chem, 2011).

Holding throughout (assay type): functional
The test system of test [1] is Abutilon theophrasti. Briefly: Herbicidal activity against Abutilon theophrasti (velvetleaf) at 30 g/hm2 postemergent application after 2 weeks. Summed up:
(§1)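 Seedlings grown 14 days in the greenhouse; plants uniform in size and stage were chosen. Test compound in acetone sprayed post-emergence at a carrier volume equivalent to 187 L/ha. Plants returned to the greenhouse and watered; untreated plants served as control. Each species scored visually two weeks after application on a 0–100 scale (0 no activity, 100 total control).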

Test [2] deals with Abutilon theophrasti. In words: Herbicidal activity against Abutilon theophrasti (velvetleaf) at 120 g/hm2 postemergent application after 2 weeks. Summed up:
as §1

The test system of test [3] is Abutilon theophrasti. In words: Herbicidal activity against Abutilon theophrasti (velvetleaf) at 480 g/hm2 postemergent application after 2 weeks. Summed up: as §1
In test [4] the test system is Digitaria sanguinalis. In words: Herbicidal activity against Digitaria sanguinalis (hairy crabgrass) at 120 g/hm2 postemergent application after 2 weeks. The procedure, abridged:
as §1

The test system of test [5] is Digitaria sanguinalis. In words: Herbicidal activity against Digitaria sanguinalis (hairy crabgrass) at 30 g/hm2 postemergent application after 2 weeks. The procedure, abridged:
as §1

The subject of test [6] is Digitaria sanguinalis. In words: Herbicidal activity against Digitaria sanguinalis (hairy crabgrass) at 480 g/hm2 postemergent application after 2 weeks. The procedure, abridged: as §1
Test [7] has as its system Echinochloa crus-galli. Briefly: Herbicidal activity against Echinochloa crus-galli (barnyard grass) at 30 g/hm2 postemergent application after 2 weeks. The procedure, abridged:
as §1

The subject of test [8] is Echinochloa crus-galli. In words: Herbicidal activity against Echinochloa crus-galli (barnyard grass) at 120 g/hm2 postemergent application after 2 weeks. Summed up: as §1
In test [9] the test system is Echinochloa crus-galli. Briefly: Herbicidal activity against Echinochloa crus-galli (barnyard grass) at 480 g/hm2 postemergent application after 2 weeks. Summed up:
as §1

In test [10] the test system is Abutilon theophrasti. In words: Herbicidal activity against Abutilon theophrasti (velvetleaf) at 2000 g/hm2 postemergent application after 2 weeks. The procedure, abridged:
as §1

Test [11] concerns Abutilon theophrasti. In words: Herbicidal activity against Abutilon theophrasti (velvetleaf) at 1000 g/hm2 postemergent application after 2 weeks. Summed up: as §1
Test [12] concerns Digitaria sanguinalis. In words: Herbicidal activity against Digitaria sanguinalis (hairy crabgrass) at 2000 g/hm2 postemergent application after 2 weeks. The procedure, abridged:
as §1

Test [13] concerns Digitaria sanguinalis. In words: Herbicidal activity against Digitaria sanguinalis (hairy crabgrass) at 1000 g/hm2 postemergent application after 2 weeks. The procedure, abridged: as §1
Test [14] concerns Echinochloa crus-galli. In words: Herbicidal activity against Echinochloa crus-galli (barnyard grass) at 2000 g/hm2 postemergent application after 2 weeks. The procedure, abridged:
as §1

Test [15] concerns Echinochloa crus-galli. Briefly: Herbicidal activity against Echinochloa crus-galli (barnyard grass) at 1000 g/hm2 postemergent application after 2 weeks. The procedure, abridged: as §1

SMILES strings stand for the structures.

On to `CC(C)OC(=O)/C=C/COC(=O)c1cc(Oc2ccc(C(F)(F)F)cc2Cl)ccc1[N+](=O)[O-]`, for which the Activity is 80% in test [1]; 95% in test [2]; 100% in test [3]; 85% in test [4]; 80% in [5]; 90% in test [6]. Besides, the values for the Activity in test [7], in test [8] and in test [9] were 30%, 60% and 80%, respectively.

Take `COC(=O)/C=C/COC(=O)c1cc(Oc2ccc(C(F)(F)F)cc2Cl)ccc1[N+](=O)[O-]`: the Activity in test [1] amounted to 30%; in [2], 95%; in test [3], 100%; in test [4], 80%; in [5], 20%; in test [6], 90%. In addition, the Activity in [7] was determined as 10%; in [8], 60%; in test [9], 80%.

As for `C=CCOC(=O)/C=C/COC(=O)c1cc(Oc2ccc(C(F)(F)F)cc2Cl)ccc1[N+](=O)[O-]`, the Activity in test [10] is recorded as 100%; in test [11], 80%; in test [12] it was 55%; in test [13] it was 25%; in test [14], 60%; in [15], 30%.

On to `CCCOC(=O)/C=C/COC(=O)c1cc(Oc2ccc(C(F)(F)F)cc2Cl)ccc1[N+](=O)[O-]`, for which the Activity in test [1] was found to be 95%; in [2], 100%; in test [3], 100%; in test [4], 80%; in test [5] it was 70%; in [6], 90%. The results for the Activity in test [7], in [8] and in [9] were 10%, 40% and 70%, respectively.
